Activity calls are given as the source filed them. No cut-off for these calls is given here.
Columns and labels:
Mus musculus [1] = species: Mus musculus; assay: post-synaptic DA receptor antagonist activity was evaluated by inhibition of the apomorphine-induced stereotyped behavior in mice. inactive at below given dose; type: functional
How it was run: (§1)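 Overnight-fasted mice (16-20 h), groups of 10, given compound orally 1 h before apomorphine 1.5 mg/kg sc in 0.9% saline. Stereotypy observed for 1 min every 10 min over 40 min, starting 20 min post-apomorphine, scored by a published scale. ED50 with 95% confidence limits by linear regression, µmol/kg po.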

Mus musculus [2] = species: Mus musculus; assay: post-synaptic DA receptor antagonist activity was evaluated by inhibition of the apomorphine-induced stereotyped behavior in mice. inactive at single given dose; type: functional; how it was run: as §1
Mus musculus [3] = species: Mus musculus; assay: Induction of catalepsy in mice; type: functional
Mus musculus [4] = species: Mus musculus; assay: Inhibition of the GBL-induced increase in DOPA accumulation in mice(DA auto receptor agonist activity); type: functional
[5] = biological target: T1, Alpha-1 adrenergic receptor (Mus musculus) (UniProt P97714+P97717+P97718); assay: Inhibition of the lethal effects of noradrenaline in mice (alpha-1 induced adrenoceptor antagonist activity); type: functional
[6] = ratio between ED50 values of DA receptor antagonist activity and catalepsy.; type: functional
[7] = system: Dopamine D2 receptor (Mus musculus); assay: post-synaptic dopamine […] antagonist activity evaluated by inhibition of the apomorphine-induced stereotyped behavior in mice.
Mus musculus [8] = species: Mus musculus; assay: Induction of catalepsy in mice.; type: functional
Rattus norvegicus [9] = species: Rattus norvegicus; assay: Inhibition of the APO-induced stereotyped behavior in rats
Rattus norvegicus [10] = species: Rattus norvegicus; assay: Inhibition of the GBL-induced increase in DOPA synthesis in rats.
[11] = biological target: T1, Alpha-1 adrenergic receptor (Mus musculus); assay: Inhibition of noradrenaline lethal effects in mice as alpha-1 induced adrenoceptor antagonist activity; type: functional
Mus musculus [12] = species: Mus musculus; assay: Inhibition of the GBL-induced increase in DOPA accumulation in mice(DA auto receptor agonist activity); IA = inactive; type: functional, organism-based
Mus musculus [13] = species: Mus musculus; assay: Inhibition of the GBL-induced increase in DOPA synthesis in mice; IA = inactive; type: functional, organism-based
Mus musculus [14] = species: Mus musculus; assay: post-synaptic DA receptor antagonist activity was evaluated by inhibition of the apomorphine-induced stereotyped behavior in mice. 49% inhibition at single given dose; type: functional; how it was run: as §1
Mus musculus [15] = species: Mus musculus; assay: post-synaptic DA receptor antagonist activity was evaluated by inhibition of the apomorphine-induced stereotyped behavior in mice. 51% inhibition at single given dose.; type: functional; how it was run: as §1
Rattus norvegicus [16] = species: Rattus norvegicus; assay: Inhibition of the APO-induced stereotyped behavior in rats.

T1 sequence (P97714 whole entry, looked up): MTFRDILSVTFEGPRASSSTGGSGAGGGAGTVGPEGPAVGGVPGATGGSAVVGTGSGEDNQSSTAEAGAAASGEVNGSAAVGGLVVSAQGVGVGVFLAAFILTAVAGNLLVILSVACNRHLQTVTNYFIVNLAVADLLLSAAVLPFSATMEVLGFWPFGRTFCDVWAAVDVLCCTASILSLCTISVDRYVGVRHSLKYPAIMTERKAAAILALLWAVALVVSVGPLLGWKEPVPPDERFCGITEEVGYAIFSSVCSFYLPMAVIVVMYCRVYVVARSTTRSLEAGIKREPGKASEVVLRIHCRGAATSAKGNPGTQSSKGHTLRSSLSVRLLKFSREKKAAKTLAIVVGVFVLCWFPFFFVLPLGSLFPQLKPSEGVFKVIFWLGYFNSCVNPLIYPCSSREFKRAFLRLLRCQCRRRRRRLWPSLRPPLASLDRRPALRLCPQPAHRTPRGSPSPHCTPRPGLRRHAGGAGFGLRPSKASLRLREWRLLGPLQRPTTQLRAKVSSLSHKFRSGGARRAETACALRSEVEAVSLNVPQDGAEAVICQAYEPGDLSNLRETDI
T1 sequence (P97717 whole entry, looked up): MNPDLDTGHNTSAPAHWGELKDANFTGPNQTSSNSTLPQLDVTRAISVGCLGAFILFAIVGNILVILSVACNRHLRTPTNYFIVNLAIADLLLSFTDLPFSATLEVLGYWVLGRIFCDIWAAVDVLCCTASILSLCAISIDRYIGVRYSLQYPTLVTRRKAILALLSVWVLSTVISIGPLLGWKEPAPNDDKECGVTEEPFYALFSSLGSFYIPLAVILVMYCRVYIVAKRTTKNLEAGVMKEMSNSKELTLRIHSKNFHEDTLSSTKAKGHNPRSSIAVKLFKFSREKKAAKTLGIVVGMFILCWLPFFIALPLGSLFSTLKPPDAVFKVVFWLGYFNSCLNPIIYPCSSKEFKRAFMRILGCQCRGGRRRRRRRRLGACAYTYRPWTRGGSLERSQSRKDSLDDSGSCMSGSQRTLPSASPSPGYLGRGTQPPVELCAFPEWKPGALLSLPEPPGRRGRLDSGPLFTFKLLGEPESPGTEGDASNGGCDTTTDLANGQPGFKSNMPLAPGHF
T1 sequence (P97718 whole entry, looked up): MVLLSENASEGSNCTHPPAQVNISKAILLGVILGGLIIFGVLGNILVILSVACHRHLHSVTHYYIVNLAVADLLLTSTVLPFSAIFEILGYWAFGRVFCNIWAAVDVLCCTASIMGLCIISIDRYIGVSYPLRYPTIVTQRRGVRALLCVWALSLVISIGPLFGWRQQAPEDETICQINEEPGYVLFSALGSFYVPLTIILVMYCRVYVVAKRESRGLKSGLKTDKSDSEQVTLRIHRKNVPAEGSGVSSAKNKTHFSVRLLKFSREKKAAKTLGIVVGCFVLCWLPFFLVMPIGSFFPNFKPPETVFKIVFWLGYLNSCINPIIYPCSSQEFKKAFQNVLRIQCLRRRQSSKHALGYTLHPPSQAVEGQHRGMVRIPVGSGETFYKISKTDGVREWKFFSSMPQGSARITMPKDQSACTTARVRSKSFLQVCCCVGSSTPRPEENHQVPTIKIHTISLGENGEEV

Cc1ccc(Cl)cc1N1CCN(CCCCOc2ccc3c(c2)NC(=O)CC3)CC1
ED50 (Mus musculus [1]): > 23 µmol/kg

N#Cc1ccccc1N1CCN(CCCCOc2ccc3c(c2)NC(=O)CC3)CC1
ED50 (Mus musculus [2]; read-out: ED50): > 23 µmol/kg

Cc1cccc(N2CCN(CCCCOc3ccc4ccc(O)nc4c3)CC2)c1C
ED50 (Mus musculus [3]): 10.5 µmol/kg
ED50 (Mus musculus [4]): 3.9 µmol/kg
ED50 [5]: > 156 µmol/kg
Ratio [6]: 3.1
ED50 [7]: 3.4 µmol/kg

CC(=O)Nc1cccc(N2CCN(CCCCOc3ccc4c(c3)NC(=O)CC4)CC2)c1C
ED50 (Mus musculus [1]): > 25 µmol/kg

O=C1CCc2ccc(OCCCCN3CCN(c4ccccc4[N+](=O)[O-])CC3)cc2N1
ED50 (Mus musculus [1]): > 7 µmol/kg

Cc1c(N)cccc1N1CCN(CCCCOc2ccc3c(c2)NC(=O)CC3)CC1
ED50 (Mus musculus [1]): > 25 µmol/kg

Cc1cccc(N2CCN(CCCCOc3ccc4c(c3)NC(=O)CC4)CC2)c1Cl
ED50 (Mus musculus [8]): 1.4 µmol/kg
ED50 (Mus musculus [4]): > 23 µmol/kg
ED50 [5]: > 150 µmol/kg

O=C1CCc2cc(OCCCCN3CCN(c4cccc(Cl)c4Cl)CC3)ccc2N1
ED50 (Mus musculus [1]): > 22 µmol/kg

O=C1CCc2ccc(OCCCCN3CCN(c4cccc(Cl)c4Cl)CC3)cc2N1 [ARIPIPRAZOLE]
ED50 (Mus musculus [4]): 5.1 µmol/kg
ED50 [5]: > 286 µmol/kg
ED50 (Mus musculus [2]): > 22 µmol/kg
ED50 (Rattus norvegicus [9]): 11.8 µmol/kg
ED50 (Rattus norvegicus [10]): 6.9 µmol/kg

O=C1CCc2ccc(OCCCCN3CCN(c4ccc(Cl)cc4Cl)CC3)cc2N1
ED50 (Mus musculus [1]): > 7 µmol/kg

Cc1c(Cl)cccc1N1CCN(CCCCOc2ccc3c(c2)NC(=O)CC3)CC1
ED50 (Mus musculus [3]): 5.6 µmol/kg
ED50 (Mus musculus [4]): 3.5 µmol/kg
ED50 [11]: > 299 µmol/kg

Nc1ccccc1N1CCN(CCCCOc2ccc3c(c2)NC(=O)CC3)CC1
ED50 (Mus musculus [2]; read-out: ED50): > 25 µmol/kg

CN(C)CCCN1c2ccccc2Sc2ccc(Cl)cc21 [CHLORPROMAZINE]
ED50 (Mus musculus [12]): inactive
ED50 (Mus musculus [13]): inactive
ED50 [11]: 19.7 µmol/kg
ED50 (Rattus norvegicus [9]): 28.4 µmol/kg

Cc1c(O)cccc1N1CCN(CCCCOc2ccc3c(c2)NC(=O)CC3)CC1
ED50 (Mus musculus [2]; read-out: ED50): > 8 µmol/kg

Cc1c(Cl)cccc1N1CCN(CCCCOc2ccc3ccc(O)nc3c2)CC1
ED50 (Mus musculus [3]): 12.6 µmol/kg
ED50 (Mus musculus [4]): 20.1 µmol/kg
ED50 [5]: > 299 µmol/kg
Ratio [6]: 4.5
ED50 [7]: 2.8 µmol/kg

Cc1c(F)cccc1N1CCN(CCCCOc2ccc3c(c2)NC(=O)CC3)CC1
ED50 (Mus musculus [14]): 7.2 µmol/kg

O=C1CCc2ccc(OCCCCN3CCN(c4cc(Cl)cc(Cl)c4Cl)CC3)cc2N1
ED50 (Mus musculus [4]): > 21 µmol/kg
ED50 [11]: > 265 µmol/kg

O=C1CCc2ccc(OCCCCN3CCN(c4c(Cl)cccc4Cl)CC3)cc2N1
ED50 (Mus musculus [2]; read-out: ED50): > 7 µmol/kg

CCOc1ccccc1N1CCN(CCCCOc2ccc3ccc(O)nc3c2)CC1
ED50 (Mus musculus [4]): > 20 µmol/kg
ED50 [5]: > 127 µmol/kg
ED50 [7]: 0.24 µmol/kg

O=C1CCc2ccc(OCCCCN3CCN(c4ccc(Cl)cc4)CC3)cc2N1
ED50 (Mus musculus [1]): > 8 µmol/kg

Cc1cc(Br)ccc1N1CCN(CCCCOc2ccc3c(c2)NC(=O)CC3)CC1
ED50 (Mus musculus [15]): 21 µmol/kg

Cc1c(C#N)cccc1N1CCN(CCCCOc2ccc3c(c2)NC(=O)CC3)CC1
ED50 [7]: 4.1 µmol/kg

Cc1c(N2CCN(CCCCOc3ccc4c(c3)NC(=O)CC4)CC2)cccc1[N+](=O)[O-]
ED50 (Mus musculus [3]): 5.9 µmol/kg
ED50 (Mus musculus [4]): > 23 µmol/kg
ED50 [11]: > 146 µmol/kg
Ratio [6]: 8.7
ED50 [7]: 0.7 µmol/kg

O=C1CCc2ccc(OCCCCN3CCN(c4cc(Cl)cc(Cl)c4)CC3)cc2N1
ED50 (Mus musculus [4]): > 22 µmol/kg
ED50 [5]: > 256 µmol/kg

O=C1CCc2c(cccc2OCCCCN2CCN(c3cccc(Cl)c3Cl)CC2)N1
ED50 (Mus musculus [2]; read-out: ED50): > 22 µmol/kg

Cc1cccc(N2CCN(CCCOc3ccc4c(c3)NC(=O)CC4)CC2)c1C
ED50 [7]: 26 µmol/kg

CCOc1ccccc1N1CCN(CCCCOc2ccc3c(c2)NC(=O)CC3)CC1
ED50 (Mus musculus [3]): 4.4 µmol/kg
ED50 (Mus musculus [4]): 0.65 µmol/kg
ED50 [11]: 7 µmol/kg

Cc1c(Cl)cccc1N1CCN(CCCCCOc2ccc3c(c2)NC(=O)CC3)CC1
ED50 (Mus musculus [1]): > 23 µmol/kg

Cc1cccc(N2CCN(CCCCOc3ccc4c(c3)NC(=O)CC4)CC2)c1Br
ED50 (Mus musculus [4]): > 21 µmol/kg

Cc1cccc(N2CCN(CCCOc3ccc4ccc(O)nc4c3)CC2)c1C
ED50 (Mus musculus [4]): 3.5 µmol/kg
ED50 [11]: 151 µmol/kg
Ratio [6]: > 1.4
ED50 (Rattus norvegicus [16]): 1860 µmol/kg
ED50 (Rattus norvegicus [10]): 15.1 µmol/kg
ED50 [7]: 41.3 µmol/kg

Cc1cccc(N2CCN(CCCCOc3ccc4c(c3)NC(=O)CC4)CC2)c1C
ED50 (Mus musculus [3]): 13.5 µmol/kg
ED50 (Mus musculus [4]): 9.1 µmol/kg
ED50 [5]: > 314 µmol/kg

Cc1ccc(N2CCN(CCCCOc3ccc4c(c3)NC(=O)CC4)CC2)cc1Cl
ED50 (Mus musculus [1]): > 7 µmol/kg

Cc1c(Br)cccc1N1CCN(CCCCOc2ccc3ccc(O)nc3c2)CC1
ED50 [7]: 2.1 µmol/kg

O=C(CCCN1CCC(O)(c2ccc(Cl)cc2)CC1)c1ccc(F)cc1 [HALOPERIDOL]
ED50 (Mus musculus [3]): 0.9 µmol/kg
ED50 (Mus musculus [12]): inactive
ED50 (Mus musculus [13]): inactive
ED50 [11]: > 341 µmol/kg
ED50 (Rattus norvegicus [9]): 1.1 µmol/kg

Oc1ccc2ccc(OCCCCN3CCN(c4cccc(Cl)c4Cl)CC3)cc2n1
ED50 (Mus musculus [4]): > 22 µmol/kg
ED50 [5]: > 287 µmol/kg
ED50 [7]: 0.9 µmol/kg

Cc1c(Br)cccc1N1CCN(CCCCOc2ccc3c(c2)NC(=O)CC3)CC1
ED50 (Mus musculus [4]): 1.3 µmol/kg

O=C1CCc2ccc(OCCCCN3CCN(c4ccccc4)CC3)cc2N1
ED50 (Mus musculus [1]): > 28 µmol/kg

O=C1CCc2ccc(OCCCCN3CCN(c4ccc(Cl)c(Cl)c4)CC3)cc2N1
ED50 (Mus musculus [2]; read-out: ED50): > 7 µmol/kg
